Measured values reported in ChEMBL document CHEMBL1123801, “Synthesis and antifungal activity of new 1-vinylimidazoles” (1987).
Converted amounts (≈) assume the structure as drawn.

Key:
Assay type in all cases: functional
Aspergillus fumigatus = experiment: Minimum inhibitory concentration (MIC) against Aspergillus fumigatus
Method in brief: (§1)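 Broth microdilution in Sabouraud's glucose broth. Final inocula 1×10^5 cells/mL for the yeast (C. albicans) and 1×10^5 conidia/mL for the mold (A. fumigatus) and the dermatophyte (T. asteroides). MIC read as the fungistatic end point. Lowest value of duplicated experiments.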

Candida albicans = experiment: Minimum inhibitory concentration (MIC) against Candida albicans; method in brief: as §1
Trichophyton benhamiae = experiment: Minimum inhibitory concentration against Trichophyton asteroides; method in brief: as §1

Structure (SMILES): C=C(c1ccccc1OCCOc1ccccc1)n1ccnc1
- MIC (Aspergillus fumigatus): 12.5 µg/mL (≈ 40.8 µM)
- MIC (Candida albicans): 50 µg/mL (≈ 163 µM)
- MIC (Trichophyton benhamiae): 0.1 µg/mL (≈ 0.326 µM)

Structure (SMILES): C=C(c1cc(Cl)cc(Cl)c1OCc1ccsc1)n1ccnc1
- MIC (Aspergillus fumigatus): 100 µg/mL (≈ 285 µM)
- MIC (Candida albicans): > 100 µg/mL
- MIC (Trichophyton benhamiae): 6.2 µg/mL (≈ 17.7 µM)

Structure (SMILES): C=C(c1ccccc1OCCC)n1ccnc1
- MIC (Aspergillus fumigatus): 1.6 µg/mL (≈ 7.01 µM)
- MIC (Candida albicans): 100 µg/mL (≈ 438 µM)
- MIC (Trichophyton benhamiae): 0.1 µg/mL (≈ 0.438 µM)

Structure (SMILES): CC=C(c1ccccc1OCc1ccc(Cl)cc1Cl)n1ccnc1
- MIC (Aspergillus fumigatus): 0.1 µg/mL (≈ 0.278 µM)
- MIC (Candida albicans): 12.5 µg/mL (≈ 34.8 µM)
- MIC (Trichophyton benhamiae): 6.2 µg/mL (≈ 17.3 µM)

Structure (SMILES): CC(C)=C(c1cc(Cl)ccc1OCCCOc1ccc(Cl)cc1)n1ccnc1
- MIC (Aspergillus fumigatus): > 100 µg/mL
- MIC (Candida albicans): > 100 µg/mL
- MIC (Trichophyton benhamiae): 3.1 µg/mL (≈ 7.43 µM)

Structure (SMILES): CCC=C(c1cc(Cl)ccc1OCc1ccc(Cl)cc1Cl)n1ccnc1
- MIC (Aspergillus fumigatus): 0.8 µg/mL (≈ 1.96 µM)
- MIC (Candida albicans): 12.5 µg/mL (≈ 30.7 µM)
- MIC (Trichophyton benhamiae): 0.2 µg/mL (≈ 0.491 µM)

Structure (SMILES): CC(C)=C(c1cc(Cl)ccc1OCc1ccc(Cl)cc1)n1ccnc1
- MIC (Aspergillus fumigatus): 6.2 µg/mL (≈ 16.6 µM)
- MIC (Candida albicans): 6.2 µg/mL (≈ 16.6 µM)
- MIC (Trichophyton benhamiae): 0.2 µg/mL (≈ 0.536 µM)

Structure (SMILES): C=C(c1c(Cl)ccc(Cl)c1OCc1ccc(Cl)cc1)n1ccnc1
- MIC (Aspergillus fumigatus): > 100 µg/mL
- MIC (Candida albicans): > 100 µg/mL
- MIC (Trichophyton benhamiae): 12.5 µg/mL (≈ 32.9 µM)

Structure (SMILES): C=C(c1ccccc1OCCCSc1ccc(Cl)cc1)n1ccnc1
- MIC (Aspergillus fumigatus): 3.1 µg/mL (≈ 8.36 µM)
- MIC (Candida albicans): 25 µg/mL (≈ 67.4 µM)
- MIC (Trichophyton benhamiae): 0.1 µg/mL (≈ 0.27 µM)

Structure (SMILES): C=C(c1ccccc1OC(C)c1ccccc1)n1ccnc1 (centres undefined)
- MIC (Aspergillus fumigatus): 6.2 µg/mL (≈ 21.4 µM)
- MIC (Candida albicans): 25 µg/mL (≈ 86.1 µM)
- MIC (Trichophyton benhamiae): 0.1 µg/mL (≈ 0.344 µM)

Structure (SMILES): C=C(c1ccccc1OCCCc1ccc(Cl)cc1)n1ccnc1
- MIC (Aspergillus fumigatus): 0.8 µg/mL (≈ 2.36 µM)
- MIC (Candida albicans): 12.5 µg/mL (≈ 36.9 µM)
- MIC (Trichophyton benhamiae): 0.2 µg/mL (≈ 0.59 µM)

Structure (SMILES): C=C(c1ccccc1OCc1ccc(C(C)C)cc1)n1ccnc1
- MIC (Aspergillus fumigatus): 3.1 µg/mL (≈ 9.74 µM)
- MIC (Candida albicans): 25 µg/mL (≈ 78.5 µM)
- MIC (Trichophyton benhamiae): 3.1 µg/mL (≈ 9.74 µM)

Structure (SMILES): C=C(c1cc(Cl)ccc1OCCCC)n1ccnc1
- MIC (Aspergillus fumigatus): 0.4 µg/mL (≈ 1.45 µM)
- MIC (Candida albicans): 25 µg/mL (≈ 90.3 µM)
- MIC (Trichophyton benhamiae): 0.2 µg/mL (≈ 0.723 µM)

Structure (SMILES): CC(C)=C(c1ccccc1OCCc1ccccc1)n1ccnc1
- MIC (Aspergillus fumigatus): 0.8 µg/mL (≈ 2.51 µM)
- MIC (Candida albicans): 50 µg/mL (≈ 157 µM)
- MIC (Trichophyton benhamiae): 0.1 µg/mL (≈ 0.314 µM)

Structure (SMILES): CCC=C(c1cc(Cl)ccc1OCc1ccc(Cl)cc1)n1ccnc1
- MIC (Aspergillus fumigatus): 0.8 µg/mL (≈ 2.14 µM)
- MIC (Candida albicans): 6.2 µg/mL (≈ 16.6 µM)
- MIC (Trichophyton benhamiae): 0.4 µg/mL (≈ 1.07 µM)

Structure (SMILES): C=C(c1ccccc1OCc1ccc([N+](=O)[O-])cc1)n1ccnc1
- MIC (Aspergillus fumigatus): 6.2 µg/mL (≈ 19.3 µM)
- MIC (Candida albicans): 12.5 µg/mL (≈ 38.9 µM)
- MIC (Trichophyton benhamiae): 0.1 µg/mL (≈ 0.311 µM)

Structure (SMILES): CC(C)=C(c1ccccc1OCCCOc1ccccc1)n1ccnc1
- MIC (Aspergillus fumigatus): 6.2 µg/mL (≈ 17.8 µM)
- MIC (Candida albicans): 25 µg/mL (≈ 71.7 µM)
- MIC (Trichophyton benhamiae): 3.1 µg/mL (≈ 8.9 µM)

Structure (SMILES): C=C(c1ccccc1OCc1ccc(OC)cc1)n1ccnc1
- MIC (Aspergillus fumigatus): 6.2 µg/mL (≈ 20.2 µM)
- MIC (Candida albicans): 25 µg/mL (≈ 81.6 µM)
- MIC (Trichophyton benhamiae): 0.1 µg/mL (≈ 0.326 µM)

Structure (SMILES): C=C(c1ccccc1OCCCc1ccccc1)n1ccnc1
- MIC (Aspergillus fumigatus): 3.1 µg/mL (≈ 10.2 µM)
- MIC (Candida albicans): 12.5 µg/mL (≈ 41.1 µM)
- MIC (Trichophyton benhamiae): 0.1 µg/mL (≈ 0.329 µM)

Structure (SMILES): C=C(c1cc(Cl)ccc1OC(C)c1cccc(Cl)c1)n1ccnc1 (centres undefined)
- MIC (Aspergillus fumigatus): 12.5 µg/mL (≈ 34.8 µM)
- MIC (Candida albicans): 6.2 µg/mL (≈ 17.3 µM)
- MIC (Trichophyton benhamiae): 0.1 µg/mL (≈ 0.278 µM)

Structure (SMILES): C=C(c1ccccc1OC(C)c1ccc(OC)cc1)n1ccnc1 (centres undefined)
- MIC (Aspergillus fumigatus): 12.5 µg/mL (≈ 39 µM)
- MIC (Candida albicans): 12.5 µg/mL (≈ 39 µM)
- MIC (Trichophyton benhamiae): 0.4 µg/mL (≈ 1.25 µM)

Structure (SMILES): CC(C)=C(c1ccccc1OCCCc1ccccc1)n1ccnc1
- MIC (Aspergillus fumigatus): 1.6 µg/mL (≈ 4.81 µM)
- MIC (Candida albicans): 25 µg/mL (≈ 75.2 µM)
- MIC (Trichophyton benhamiae): 0.2 µg/mL (≈ 0.602 µM)

Structure (SMILES): C=C(c1cc(Cl)ccc1OCCC)n1ccnc1
- MIC (Aspergillus fumigatus): 0.8 µg/mL (≈ 3.04 µM)
- MIC (Candida albicans): 25 µg/mL (≈ 95.2 µM)
- MIC (Trichophyton benhamiae): 0.1 µg/mL (≈ 0.381 µM)

Structure (SMILES): C=C(c1ccccc1OC(CC)c1ccccc1)n1ccnc1 (centres undefined)
- MIC (Aspergillus fumigatus): 3.1 µg/mL (≈ 10.2 µM)
- MIC (Candida albicans): 6.2 µg/mL (≈ 20.4 µM)
- MIC (Trichophyton benhamiae): 0.1 µg/mL (≈ 0.329 µM)

Structure (SMILES): C=C(c1ccccc1OCCOc1ccc(Cl)cc1)n1ccnc1
- MIC (Aspergillus fumigatus): 1.6 µg/mL (≈ 4.69 µM)
- MIC (Candida albicans): 50 µg/mL (≈ 147 µM)
- MIC (Trichophyton benhamiae): 0.1 µg/mL (≈ 0.293 µM)

Structure (SMILES): C=C(c1cc(Cl)ccc1OCc1ccsc1Cl)n1ccnc1
- MIC (Aspergillus fumigatus): 6.2 µg/mL (≈ 17.7 µM)
- MIC (Candida albicans): 25 µg/mL (≈ 71.2 µM)
- MIC (Trichophyton benhamiae): 0.1 µg/mL (≈ 0.285 µM)

Structure (SMILES): C=C(c1cc(Cl)cc(Cl)c1OCc1ccccc1)n1ccnc1
- MIC (Aspergillus fumigatus): > 100 µg/mL
- MIC (Candida albicans): > 100 µg/mL
- MIC (Trichophyton benhamiae): 3.1 µg/mL (≈ 8.98 µM)

Structure (SMILES): C=C(c1cc(Cl)ccc1OCc1ccc(C)cc1)n1ccnc1
- MIC (Aspergillus fumigatus): 1.6 µg/mL (≈ 4.93 µM)
- MIC (Candida albicans): 25 µg/mL (≈ 77 µM)
- MIC (Trichophyton benhamiae): 0.8 µg/mL (≈ 2.46 µM)

Structure (SMILES): C=C(c1ccc(Cl)cc1OCc1ccc(Cl)cc1)n1ccnc1
- MIC (Aspergillus fumigatus): > 100 µg/mL
- MIC (Candida albicans): > 100 µg/mL
- MIC (Trichophyton benhamiae): > 100 µg/mL

Structure (SMILES): CC=C(c1cc(Cl)ccc1OCc1ccc(Cl)cc1)n1ccnc1
- MIC (Aspergillus fumigatus): 0.8 µg/mL (≈ 2.23 µM)
- MIC (Candida albicans): 3.1 µg/mL (≈ 8.63 µM)
- MIC (Trichophyton benhamiae): 0.8 µg/mL (≈ 2.23 µM)

Structure (SMILES): CC(C)=C(c1ccccc1OCc1ccc(C)cc1)n1ccnc1
- MIC (Aspergillus fumigatus): 6.2 µg/mL (≈ 19.5 µM)
- MIC (Candida albicans): 25 µg/mL (≈ 78.5 µM)
- MIC (Trichophyton benhamiae): 3.1 µg/mL (≈ 9.74 µM)

Structure (SMILES): C=C(c1cc(Cl)ccc1OC(C)c1ccc(Cl)cc1)n1ccnc1 (centres undefined)
- MIC (Aspergillus fumigatus): 12.5 µg/mL (≈ 34.8 µM)
- MIC (Candida albicans): 12.5 µg/mL (≈ 34.8 µM)
- MIC (Trichophyton benhamiae): 0.1 µg/mL (≈ 0.278 µM)

Structure (SMILES): C=C(c1ccccc1OCc1ccccc1)n1ccnc1
- MIC (Aspergillus fumigatus): 3.1 µg/mL (≈ 11.2 µM)
- MIC (Candida albicans): 12.5 µg/mL (≈ 45.2 µM)
- MIC (Trichophyton benhamiae): 0.2 µg/mL (≈ 0.724 µM)

Structure (SMILES): CC=C(c1cc(Cl)ccc1OCc1ccc(Cl)cc1Cl)n1ccnc1
- MIC (Aspergillus fumigatus): 0.4 µg/mL (≈ 1.02 µM)
- MIC (Candida albicans): 12.5 µg/mL (≈ 31.7 µM)
- MIC (Trichophyton benhamiae): 1.6 µg/mL (≈ 4.06 µM)

Structure (SMILES): C=C(c1ccc(Cl)cc1OC)n1ccnc1
- MIC (Aspergillus fumigatus): 100 µg/mL (≈ 426 µM)
- MIC (Candida albicans): > 100 µg/mL
- MIC (Trichophyton benhamiae): 25 µg/mL (≈ 107 µM)

Structure (SMILES): C=C(c1cc(Cl)cc(Cl)c1OCc1ccsc1Cl)n1ccnc1
- MIC (Aspergillus fumigatus): 50 µg/mL (≈ 130 µM)
- MIC (Candida albicans): > 100 µg/mL
- MIC (Trichophyton benhamiae): 3.1 µg/mL (≈ 8.04 µM)

Structure (SMILES): C=C(c1ccccc1OCc1ccc(Cl)cc1Cl)n1ccnc1
- MIC (Aspergillus fumigatus): 1.6 µg/mL (≈ 4.63 µM)
- MIC (Candida albicans): 50 µg/mL (≈ 145 µM)
- MIC (Trichophyton benhamiae): 0.1 µg/mL (≈ 0.29 µM)

Structure (SMILES): CC(C)=C(c1cc(Cl)ccc1OCc1ccc(C)cc1)n1ccnc1
- MIC (Aspergillus fumigatus): 12.5 µg/mL (≈ 35.4 µM)
- MIC (Candida albicans): 25 µg/mL (≈ 70.8 µM)
- MIC (Trichophyton benhamiae): 1.6 µg/mL (≈ 4.53 µM)
